Key:
[1] = test system: MM1.S; assay: Induction of apoptosis in human MM1S cells assessed as early apoptotic cells at 1 uM after 48 hrs in presence of 0.3 uM RAPA by Annexin V-FITC/propidium iodide staining-based flow cytometric analysis (reference value: 0.38%); assay type: functional
[2] = test system: MM1.S; assay: Induction of apoptosis in human MM1S cells assessed as viable cells at 1 uM after 48 hrs in presence of 0.3 uM RAPA by Annexin V-FITC/propidium iodide staining-based flow cytometric analysis (reference value: 98.9%); assay type: functional
[3] = test system: MV4-11; assay: Induction of apoptosis in human MV4-11 cells assessed as late apoptotic cells at 1 uM after 48 hrs by Annexin V-FITC/propidium iodide staining-based flow cytometric analysis (reference value: 5.03%); assay type: functional
[4] = test system: MV4-11; assay: Induction of apoptosis in human MV4-11 cells assessed as necrotic cells at 1 uM after 48 hrs by Annexin V-FITC/propidium iodide staining-based flow cytometric analysis (reference value: 0.17%); assay type: functional
[5] = Toxicity against NOD/SCID mouse xenografted with human MM1S cells assessed as mouse survival at 50 mg/kg, po qd administered for 10 days; assay type: organism-based; conditions: in vivo, 240 h
Method in brief: (§1)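 MM1S s.c. xenograft: 10^7 cells in serum-free RPMI 1640, right flank, female NOD/SCID mice aged 5-6 weeks, randomised at 100-200 mm3 (n=6 per group). Oral daily dosing used physiological saline with 2.5% DMSO and 10% cyclodextrin, pH 9; the combination was given as a suspension. Caliper measurements were taken every 2 days. Survivors were counted.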

[6] = test system: MM1.S; assay: Induction of apoptosis in human MM1S cells assessed as early apoptotic cells at 1 uM after 48 hrs by Annexin V-FITC/propidium iodide staining-based flow cytometric analysis (reference value: 0.38%); assay type: functional
[7] = test system: MV4-11; assay: Induction of apoptosis in human MV4-11 cells assessed as early apoptotic cells at 1 uM after 48 hrs in presence of 0.3 uM RAPA by Annexin V-FITC/propidium iodide staining-based flow cytometric analysis (reference value: 10.7%); assay type: functional
[8] = test system: MV4-11; assay: Induction of apoptosis in human MV4-11 cells assessed as late apoptotic cells at 1 uM after 48 hrs in presence of 0.3 uM RAPA by Annexin V-FITC/propidium iodide staining-based flow cytometric analysis (reference value: 5.03%); assay type: functional
[9] = test system: MM1.S; assay: Induction of apoptosis in human MM1S cells assessed as necrotic cells at 1 uM after 48 hrs by Annexin V-FITC/propidium iodide staining-based flow cytometric analysis (reference value: 0.32%); assay type: functional
[10] = test system: MM1.S; assay: Induction of apoptosis in human MM1S cells assessed as late apoptotic cells at 1 uM after 48 hrs in presence of 0.3 uM RAPA by Annexin V-FITC/propidium iodide staining-based flow cytometric analysis (reference value: 0.42%); assay type: functional
[11] = test system: MV4-11; assay: Induction of apoptosis in human MV4-11 cells assessed as viable cells at 1 uM after 48 hrs by Annexin V-FITC/propidium iodide staining-based flow cytometric analysis (reference value: 84.1%); assay type: functional
[12] = test system: MV4-11; assay: Induction of apoptosis in human MV4-11 cells assessed as viable cells at 1 uM after 48 hrs in presence of 0.3 uM RAPA by Annexin V-FITC/propidium iodide staining-based flow cytometric analysis (reference value: 84.1%); assay type: functional
[13] = test system: MV4-11; assay: Induction of apoptosis in human MV4-11 cells assessed as necrotic cells at 1 uM after 48 hrs in presence of 0.3 uM RAPA by Annexin V-FITC/propidium iodide staining-based flow cytometric analysis (reference value: 0.17%); assay type: functional
[14] = test system: MV4-11; assay: Induction of apoptosis in human MV4-11 cells assessed as early apoptotic cells at 1 uM after 48 hrs by Annexin V-FITC/propidium iodide staining-based flow cytometric analysis (reference value: 10.7%); assay type: functional
[15] = Toxicity against NOD/SCID mouse xenografted with human MM1S cells assessed as mouse survival at 50 mg/kg, po qd administered for 10 days co-treated with 25 mg/kg RAPA; assay type: organism-based; conditions: in vivo, 240 h; method in brief: as §1
[16] = test system: MM1.S; assay: Induction of apoptosis in human MM1S cells assessed as late apoptotic cells at 1 uM after 48 hrs by Annexin V-FITC/propidium iodide staining-based flow cytometric analysis (reference value: 0.42%); assay type: functional
[17] = test system: MM1.S; assay: Induction of apoptosis in human MM1S cells assessed as necrotic cells at 1 uM after 48 hrs in presence of 0.3 uM RAPA by Annexin V-FITC/propidium iodide staining-based flow cytometric analysis (reference value: 0.32%); assay type: functional
[18] = test system: MM1.S; assay: Induction of apoptosis in human MM1S cells assessed as viable cells at 1 uM after 48 hrs by Annexin V-FITC/propidium iodide staining-based flow cytometric analysis (reference value: 98.9%); assay type: functional

Compound O=C(CCCCCCC(=O)Nc1ccccc1)NO [VORINOSTAT] has an Activity [1] of 15%, an Activity [2] of 53.6% and an Activity [3] of 37.9%. For the same compound, the Activity [4] was 3.51%, the Activity [5] was “Non-Toxic” and the Activity [6] was 9.68%. The Activity [7] was 37%, the Activity [8] was 42.4% and the Activity [9] was 3.04%. For the same compound, the Activity [10] was 29.7%, the Activity [11] was 18.6% and the Activity [12] was 17.1%. The Activity [13] was 3.48%, the Activity [14] was 40% and the Activity [15] was “Non-Toxic”. For the same compound, the Activity [16] was 11.8%, the Activity [17] was 1.74% and the Activity [18] was 75.4%.
